The source of these data is ChEMBL document CHEMBL3351262, “Design and synthesis of new benzimidazole-carbazole conjugates for the stabilization of human telomeric DNA, telomerase inhibition, and their selective action on cancer cells” (J Med Chem, 2014).

The pIC50 is the IC50 on a negative log10 scale, so that one unit is a factor of ten. Low readings indicate a large IC50, high ones a small IC50. As usually defined, the ΔTm is the shift of the melting midpoint relative to a reference.

Each structure is given as a SMILES string. pIC50: −log10 of the molar value. The source made the active and inactive calls. The rule behind the calls is not given here.

One assay concerns A549. In words: Cytotoxicity against human A549 cells after 72 hrs by MTT assay. Type of assay: functional, cell-based. The note with it: A549, 72 h. In outline: (§1)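 Cells were seeded at 15.0 × 10³/well and grown 72 h to >70% confluency. They were treated with ligand or 0.1% DMSO in 10% FBS for 72 h at 37 °C, 5% CO2, then given fresh DMEM/10% FBS. MTT (5 mg/mL stock) was added for 4 h, formazan dissolved in DMSO, and read at 595 nm. Viability was normalized to untreated cells after DMSO-blank subtraction. Doses were run in triplicate, with at least three independent experiments.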
A general note: Tetrazolium assays rely on reduction of a dye to a coloured formazan, in cell work by metabolically active cells.

The species named for assay [1] is Homo sapiens. In words: Stabilization of 32P-ATP labeled human Hum21 [5'-G3(T2AG3)3-3'] G-quadruplex DNA assessed as protection against S1 nuclease-mediated degradation at 2.5 to 5 uM pre-incubated for 4 hrs before S1 nuclease addition by PAGE method. In outline: (§2)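 5′-32P-labelled Hum21 was mixed with cold DNA and annealed in KCl; lanes were run in 50 mM KCl. G4 DNA was pre-incubated with ligand for 4 h. 2 μM DNA was digested with 20 U S1 nuclease for 2 min, quenched with acetate/CT DNA/EDTA stop buffer, and ethanol precipitated. Products ran on a 15% polyacrylamide urea sequencing gel beside an A+G ladder and were imaged by phosphorimager.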

Assay [2] can be described thus: Selectivity index, ratio of Kd for calf thymus DNA to Kd for human Hum21 [5'-G3(T2AG3)3-3'] G-quadruplex DNA. In outline: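 Selectivity is the ratio of fluorescence-titration Kd for CT DNA (Tris-HCl pH 7.4, 40 mM NaCl, 0.1 mM EDTA) to Kd for preformed Hum21 G4 DNA (Tris-HCl pH 7.4, 0.1 M NaCl/KCl, 0.1 mM EDTA).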
The test system of assay [3] is HeLa. In words: Cytotoxicity against human HeLa cells at 0.5 to 8 uM after 72 hrs by MTT assay. It counts as functional, cell-based. In outline: as §1
In assay [4] the target is Telomerase reverse transcriptase (Homo sapiens, UniProt O14746). In words: Total inhibition of telomerase isolated form human A549 cells by TRAP-LIG assay.
Assay [5] deals with HeLa. In words: Cytotoxicity against human HeLa cells after 72 hrs by MTT assay. It counts as functional, cell-based. In outline: as §1
For assay [6], the species on record is Homo sapiens. In words: Binding affinity to human Hum21 [5'-G3(T2AG3)3-3'] G-quadruplex DNA assessed as change in melting temperature in 10 mM pH 7.4 Tris-Hcl buffer containing 0.1 mM EDTA and 0.1 mM NaCl […] (reference value: 7 to 10 degC).
The subject of assay [7] is HeLa. Nature of the assay: Cytotoxicity against human HeLa cells at 2 and 5 uM after 15 days by MTT assay.
The species named for assay [8] is Homo sapiens. Nature of the assay: Stabilization of 32P-ATP labeled human Hum21 [5'-G3(T2AG3)3-3'] G-quadruplex DNA assessed as protection against S1 nuclease-mediated degradation at 2.5 to 7.5 uM pre-incubated for 4 hrs before S1 nuclease addition by PAGE method. The method in brief: as §2

Chain of Telomerase reverse transcriptase (O14746 whole entry): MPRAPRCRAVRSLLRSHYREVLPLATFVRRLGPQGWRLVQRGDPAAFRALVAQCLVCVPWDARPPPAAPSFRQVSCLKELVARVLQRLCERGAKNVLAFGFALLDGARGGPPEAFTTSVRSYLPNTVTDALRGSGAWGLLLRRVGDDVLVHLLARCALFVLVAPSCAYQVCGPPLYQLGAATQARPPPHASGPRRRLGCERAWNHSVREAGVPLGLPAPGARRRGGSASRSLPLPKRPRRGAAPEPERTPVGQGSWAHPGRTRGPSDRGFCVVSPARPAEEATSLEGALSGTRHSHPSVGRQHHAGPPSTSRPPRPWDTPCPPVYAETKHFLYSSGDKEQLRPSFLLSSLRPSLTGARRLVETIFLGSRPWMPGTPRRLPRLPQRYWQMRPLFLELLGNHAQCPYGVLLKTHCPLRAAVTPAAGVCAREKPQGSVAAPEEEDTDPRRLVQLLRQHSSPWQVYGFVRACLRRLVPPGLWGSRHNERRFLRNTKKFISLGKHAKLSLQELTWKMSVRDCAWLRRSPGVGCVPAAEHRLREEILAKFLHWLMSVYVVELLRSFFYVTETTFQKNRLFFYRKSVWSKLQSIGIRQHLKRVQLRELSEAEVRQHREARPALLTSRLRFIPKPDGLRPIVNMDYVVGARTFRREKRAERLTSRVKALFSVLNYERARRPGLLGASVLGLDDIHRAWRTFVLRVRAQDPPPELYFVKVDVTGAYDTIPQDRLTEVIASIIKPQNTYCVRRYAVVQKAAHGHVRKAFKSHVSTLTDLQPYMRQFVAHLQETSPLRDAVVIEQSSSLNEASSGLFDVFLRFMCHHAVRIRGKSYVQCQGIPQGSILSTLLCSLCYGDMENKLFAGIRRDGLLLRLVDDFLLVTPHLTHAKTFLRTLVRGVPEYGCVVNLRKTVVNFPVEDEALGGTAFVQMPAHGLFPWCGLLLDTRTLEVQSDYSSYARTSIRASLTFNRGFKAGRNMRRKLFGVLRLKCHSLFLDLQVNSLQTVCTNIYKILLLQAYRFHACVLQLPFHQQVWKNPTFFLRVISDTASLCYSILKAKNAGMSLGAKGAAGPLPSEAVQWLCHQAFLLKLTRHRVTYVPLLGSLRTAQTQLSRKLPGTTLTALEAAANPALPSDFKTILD

Take `CN1CCN(CCCCn2c3ccc(-c4nc5cc(N6CCN(CCO)CC6)ccc5[nH]4)cc3c3cc(-c4nc5cc(N6CCN(CCO)CC6)ccc5[nH]4)ccc32)CC1`: the pIC50 in the assay with A549 and in the assay with HeLa [5] was 5.10 in each case. Also, the result in the assay listed under Homo sapiens [1] and in the assay with HeLa [3] was Active. Besides, the Ratio in assay [2] was found to be 500. The same molecule registered a concentration giving total telomerase inhibition in assay [4] of 1 µM. The ΔTm in the assay listed under Homo sapiens [6] was 15 °C. Further, the inhibition entry in the assay with HeLa [7] is “Active”.
`CN1CCN(CCCCn2c3ccc(-c4nc5cc(N6CCN(C)CC6)ccc5[nH]4)cc3c3cc(-c4nc5cc(N6CCN(C)CC6)ccc5[nH]4)ccc32)CC1`: the pIC50 with A549 and in the assay with HeLa [5] was 5.10 throughout. Also, the Ratio in assay [2] stood at 576. The outcome in the assay on HeLa [3] and in the assay listed under Homo sapiens [8] was Active. Also, in assay [4], the concentration giving total telomerase inhibition was determined as 1 µM. The ΔTm in the assay filed under Homo sapiens [6] came out at 12 °C. Moreover, in the assay with HeLa [7], the inhibition entry was “Active”.
